ChEMBL document CHEMBL1153393, “Discovery of N-(4-methoxyphenyl)-N,2-dimethylquinazolin-4-amine, a potent apoptosis inducer and efficacious anticancer agent with high blood brain barrier penetration” (J Med Chem, 2009)
The source made the active and inactive calls. No cut-off for these calls is given here.

Columns and labels:
[1] = system: HCT-116; assay: Induction of apoptosis in human HCT116 cells assessed as caspase activation after 24 hrs by HTS assay; format: functional, cell-based; conditions: HCT-116, 24 h
Summary of the method: (§1)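 Cell-based caspase HTS assay. Cells plated with various concentrations and incubated 24 h at 37 °C, then given fluorogenic caspase substrate N-(Ac-DEVD)-N'-ethoxycarbonyl-R110. EC50 reported as mean ± SEM of three or more experiments.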

[2] = system: T47D; assay: Induction of apoptosis in human T47D cells assessed as caspase activation after 24 hrs by HTS assay; format: functional, cell-based; summary of the method: as §1
[3] = system: SNU-398; assay: Induction of apoptosis in human SNU398 cells assessed as caspase activation after 24 hrs by HTS assay; format: functional, cell-based; conditions: SNU-398, 24 h; summary of the method: as §1
[4] = Ratio of AUC (0 to infinity) in C57BL/6 mouse brain to AUC (0 to infinity) in C57BL/6 mouse plasma at 2.5 mg/kg, iv; format: ADME, organism-based; set-up: dose 2.5 mg/kg, route intravenous; conditions: read-out: Ratio AUC
Summary of the method: (§2)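 Mice given a single iv dose of 2.5 mg/kg. Plasma from blood samples and homogenized whole brain collected over time and analyzed by LC-MS/MS. Brain/plasma ratio is taken from the AUCs of the concentration-time curves.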

[5] = Drug level in rhesus monkey cerebrospinal fluid at 7.5 mg/kg, iv after 24 hrs; format: ADME, organism-based, Macaca mulatta; set-up: dose 7.5 mg/kg, route intravenous; conditions: in vivo
[6] = system: Jurkat; assay: Induction of apoptosis in human Jurkat cells assessed as sub-diploid DNA content at 10 nM after 18 hrs by flow cytometry in presence of caspase inhibitor MX-1013; format: functional
[7] = system: T47D; assay: Induction of apoptosis in human T47D cells assessed as sub-diploid DNA content at 5 nM after 24 hrs by using propidium iodide staining by flow cytometry; format: functional
Summary of the method: (§3)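 T47D cells treated with 5 nM for 24 or 48 h, then stained with propidium iodide. DNA content analysed by flow cytometry, with cells scored in G1, G2/M and subdiploid (sub-G1) populations against untreated control.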

[8] = system: HCT-116; assay: Growth inhibition of human HCT116 cells after 48 hrs by celltiter assay; format: functional; conditions: HCT-116, 48 h
Summary of the method: (§4)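 Cells ATCC-sourced, in 96-well format, exposed to serial concentrations for 48 h. Survival quantitated by CellTiter-Glo luminescence. GI50 reported as mean ± SEM of three or more experiments.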

[9] = system: T47D; assay: Induction of apoptosis in human T47D cells assessed as subdiploid DNA content at 5 nM after 48 hrs by using propidium iodide staining by flow cytometry
[10] = system: SNU-398; assay: Growth inhibition of human SNU398 cells after 48 hrs by celltiter assay; format: functional; conditions: SNU-398, 48 h; summary of the method: as §4
[11] = system: MX1; assay: Antitumor activity against human MX1 cells xenografted in Crl:Nu/Nu-nuBR mouse assessed as tumor growth inhibition at 10 mg/kg, iv administered once weekly for 3 weeks; format: functional, organism-based; set-up: dose 10 mg/kg
[12] = system: MX1; assay: Antitumor activity against human MX1 cells xenografted in Crl:Nu/Nu-nuBR mouse assessed as tumor growth inhibition at 7.5 mg/kg, iv administered once weekly for 3 weeks; format: functional, organism-based; set-up: dose 7.5 mg/kg
[13] = system: T47D; assay: Induction of apoptosis in human T47D cells assessed as G1 phase DNA content at 5 nM after 48 hrs by using propidium iodide staining by flow cytometry; format: functional; summary of the method: as §3
[14] = system: T47D; assay: Induction of apoptosis in human T47D cells assessed as sub-diploid DNA content at 5 nM after 48 hrs by using propidium iodide staining by flow cytometry; format: functional; summary of the method: as §3
[15] = system: Jurkat; assay: Induction of apoptosis in human Jurkat cells assessed as sub-diploid DNA content at 10 nM after 18 hrs by flow cytometry; format: functional
[16] = system: T47D; assay: Induction of apoptosis in human T47D cells assessed as S phase DNA content at 5 nM after 48 hrs by using propidium iodide staining by flow cytometry; format: functional; summary of the method: as §3
[17] = system: T47D; assay: Induction of apoptosis in human T47D cells assessed as G2/M DNA content at 5 nM after 24 hrs by using propidium iodide staining by flow cytometry; format: functional; summary of the method: as §3
[18] = system: Plasma; assay: AUC (0 to infinity) in C57BL/6 mouse plasma at 2.5 mg/kg, iv; format: ADME, organism-based; set-up: time infinity, dose 2.5 mg/kg, route intravenous; conditions: in vivo; summary of the method: as §2
[19] = system: T47D; assay: Induction of apoptosis in human T47D cells assessed as S phase DNA content at 5 nM after 24 hrs by using propidium iodide staining by flow cytometry; format: functional; summary of the method: as §3
[20] = system: T47D; assay: Induction of apoptosis in human T47D cells assessed as G1 phase DNA content at 5 nM after 24 hrs by using propidium iodide staining by flow cytometry; format: functional; summary of the method: as §3
[21] = system: Brain; assay: AUC (0 to infinity) in C57BL/6 mouse brain at 2.5 mg/kg, iv; format: ADME, organism-based; set-up: time infinity, dose 2.5 mg/kg, route intravenous; conditions: in vivo; summary of the method: as §2
[22] = system: MX1; assay: Antitumor activity against human MX1 cells xenografted in Crl:Nu/Nu-nuBR mouse assessed as tumor growth inhibition at 5 mg/kg, iv administered once weekly for 3 weeks; format: functional, organism-based; set-up: dose 5 mg/kg
[23] = system: T47D; assay: Growth inhibition of human T47D cells after 48 hrs by celltiter assay; format: functional; summary of the method: as §4
[24] = Drug level in rhesus monkey cerebrospinal fluid; format: ADME, tissue-based, Macaca mulatta; conditions: in vivo

Row | Compound | EC50 [1] | EC50 [2] | EC50 [3] | further results
1 | Cc1nc(N(C)c2ccc(O)cc2)c2ccccc2n1 | 0.13 µM | 0.086 µM |  | 
2 | Cc1nc(N(C)c2ccc([N+](=O)[O-])cc2)c2ccccc2n1 | 1.3 µM | 0.74 µM | 0.62 µM | 
3 | COc1ccc(N(C)c2nc(CF)nc3ccccc23)cc1 | 0.002 µM | 0.002 µM | 0.001 µM | 
4 | Cc1nc(N(C)c2ccc(N)cc2)c2ccccc2n1 | 0.25 µM | 0.18 µM | 0.17 µM | Kp [4]: 0.9
5 | COc1ccc(N(C)c2nc(N(C)C(C)=O)nc3ccccc23)cc1 | 0.009 µM | 0.009 µM | 0.01 µM | 
6 | COc1ccc(S(=O)(=O)Nc2cccnc2Nc2ccc(O)cc2)cc1 [ABT-751] |  |  |  | Drug uptake [5]: 1.1%
7 | CNc1nc(N(C)c2ccc(OC)cc2)c2ccccc2n1 | 0.009 µM | 0.008 µM | 0.005 µM | 
8 | COc1ccc(N(C)c2nc(CN(C)C)nc3ccccc23)cc1 | 2.6 µM | 1.8 µM | 2 µM | 
9 | CSc1ccc(N(C)c2nc(C)nc3ccccc23)cc1 | 0.003 µM | 0.003 µM |  | 
10 | COc1ccc(N(C)c2nc(C)nc3ccccc23)cn1 |  |  |  | Kp [4]: 5.8
11 | Cc1nc(N(C)c2ccc(N(C)C)nc2)c2ccccc2n1 | 0.033 µM | 0.015 µM | 0.02 µM | 
12 | CCc1ccc(N(C)c2nc(C)nc3ccccc23)cc1 | 0.026 µM | 0.031 µM |  | 
13 | COc1ccc(N(C)c2nc(C)nc3ccccc23)cc1 [VERUBULIN] | 0.003 µM |  | 0.002 µM | Kp [4]: 16; Activity [6]: 11%; Activity [7]: 15%; GI50 [8]: 0.006 µM; Activity [9]: 34%; GI50 [10]: 0.003 µM; Activity [11]: Active; Activity [12]: Active; Activity [13]: 14%; Activity [14]: 34%; Activity [15]: 68%; Activity [16]: 16%; Activity [17]: 58%; AUC [18]: 686 ng/mL; Activity [19]: 10%; Activity [20]: 15%; AUC [21]: 11459 ng/mL; Activity [22]: Active; GI50 [23]: 0.006 µM
14 | COc1ccc(N(C)c2nc(C)nc3ccccc23)nc1 | 0.044 µM | 0.016 µM | 0.018 µM | 
15 | COc1ccc(N(C)c2nc(NC/C=C(\C)CCC=C(C)C)nc3ccccc23)cc1 | 0.46 µM | 0.29 µM | 0.27 µM | 
16 | COc1cnc(N(C)c2nc(C)nc3ccccc23)cn1 | 0.075 µM | 0.053 µM | 0.049 µM | Kp [4]: 1.9

Row | Compound | EC50 [1] | EC50 [2] | EC50 [3] | further results
17 | COc1ccc(N(C)c2nc(N(C)C)nc3ccccc23)cc1 | 0.043 µM | 0.015 µM | 0.033 µM | Kp [4]: 4
18 | COc1ccc(N(C)c2nc(NN)nc3ccccc23)cc1 | 0.036 µM | 0.023 µM | 0.02 µM | 
19 | COc1ccc(N(C)c2nc(C)nc3ccccc23)c(F)c1 | 0.004 µM | 0.004 µM | 0.004 µM | 
20 | COc1ccc(N(C)c2nc(Cl)nc3ccccc23)cc1 | 0.002 µM | 0.002 µM | 0.002 µM | 
21 | Cc1nc(N(C)c2ccc(N(C)C)cc2)c2ccccc2n1 | 0.019 µM | 0.016 µM |  | 
22 | COc1ccc(N(C)c2nc(C)nc3ccccc23)cc1F | 0.002 µM | 0.002 µM | 0.002 µM | 
23 | COc1ccc(N(C)c2nc(CO)nc3ccccc23)cc1 | 0.004 µM | 0.002 µM | 0.002 µM | 
24 | CC(=O)Nc1ccc(N(C)c2nc(C)nc3ccccc23)cc1 | 0.083 µM | 0.059 µM | 0.066 µM | Kp [4]: 0.74
25 | Cc1nc(N(C)c2ccc(OC(F)F)cc2)c2ccccc2n1 | 0.011 µM | 0.009 µM |  | 
26 | COc1ccc(N(C)c2nc(C)nc3ccccc23)cc1OC | 0.014 µM | 0.01 µM | 0.013 µM | 
27 | Cc1nc(N(C)c2ccc(F)cc2)c2ccccc2n1 | 0.63 µM | 0.42 µM | 0.39 µM | 
28 | Cc1nc(N(C)c2ccc(N=[N+]=[N-])cc2)c2ccccc2n1 | 0.012 µM | 0.011 µM | 0.011 µM | 
29 | Cc1ccc(NC(=O)c2ccc(CN3CCN(C)CC3)cc2)cc1Nc1nccc(-c2cccnc2)n1 [IMATINIB] |  |  |  | Drug uptake [24]: 5%
30 | CCOc1ccc(N(C)c2nc(C)nc3ccccc23)cc1 | 0.004 µM | 0.004 µM | 0.004 µM | 
31 | COc1ccc(N(C)c2nc(CCl)nc3ccccc23)cc1 | 0.048 µM | 0.048 µM |  | 
